Screening results deposited in PubChem by several laboratories.
PLK1 inh: inhibitors of human PLK1 kinase | inhibition, % at 10 µM | P53350 | hit rate 0.53% among 97,000 | recombinant PLK1 kinase, TR-FRET peptide phosphorylation | AID 619;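 active means inhibition of 50% or more in the single-concentration screen; inactive means inhibition below 50%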
Rev-RRE block: HIV Rev-RRE protein-RNA interaction inhibition; AID 704; hit rate 0.79% among 97,000; Rev peptide-RRE RNA binding, FRET; inhibition, % at 8 µM;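 active means inhibition above the screen-wide mean plus 3 SD, cut at about 35% in these data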
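Assay system: labelled RRE RNA duplex and labelled Rev peptide / Medium: HEPES pH 7.5 salt buffer with EDTA / Reagent: labelled Rev peptide / Schedule: 5 + 15 min at 25 °C / Signal: FRET, excitation 480 nm, emission 540 nm donor and 671 nm acceptor / Benchmarks: DMSO and neomycin B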
Plk1 PBD FP: inhibitors of human Plk1 polo box domain binding; Plk1 PBD phosphopeptide binding, fluorescence polarization; P53350; inhibition, %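 (tested at about 20 µM)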; hit rate 0.13% among 97,000; in the data active means inhibition above about 34%, passing the limit was not always enough
Cav3 T inh: human Cav3.2 channel inhibition, primary screen | B-score at 10 µM | Cav3.2-expressing cells, Fluo-4 calcium fluorescence FDSS; hits give low values | O95180 | hit rate 4% among 100,000 | AID 449739;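 active means single-dose well whose peak fluorescence ratio is a statistical outlier from its plate by either plate-standardised score or position-corrected B-score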
FAK blocker: blocks human focal adhesion kinase activity; Q05397; biochemical FAK kinase activity assay; inhibition, %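 (tested at 7 µM)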; hit rate 0.84% among 97,000; AID 727; in the data active means inhibition above about 19%
EphB4 antag: blocks human EphB4 binding to ephrin-B2; EphB4 LBD / TNYL-RAW-Alexa532 peptide, fluorescence polarization; hit rate 0.15% among 97,000; AID 720; inhibition, % at 7 µM; P54760;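 active means inhibition above the screen-wide mean inhibition plus 3 SD, cut at about 15% in these data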
Numbers stand for hits; 0 = inactive; - = no result shown. This is a sample that favours compounds with a hit; in the whole collection about 5.3% have one here.

SMILES	PLK1 inh	Rev-RRE block	Plk1 PBD FP	Cav3 T inh	FAK blocker	EphB4 antag
N#Cc1nc(COc2ccccc2)oc1N1CCCC1	0	0	0	-	0	0
COc1ccc(COc2cc(-c3cccc(OC)c3)nc3ccc(N)cc23)cc1	-	-	-	0	-	-
COc1ccc(NC(C)c2cc(Cl)ccc2O)cc1 (centres undefined)	0	0	0	-	0	0
Cc1cc(C(C)(C)C)oc1C(=O)N(CC(=O)NC1CCCC1)c1c(C)cccc1C	0	0	0	-1.6	0	0
COc1ccc(N2CCN(c3oc(COc4ccc(Cl)cc4)nc3C#N)CC2)cc1	0	0	0	-6.1	0	0
COc1ccc(S(=O)(=O)C(C#N)c2nc3ccccc3nc2N2CCCC(C)C2)cc1 (centres undefined)	0	38	0	-4.6	0	0
CCCOC(=O)c1c(NC(=O)CSc2nc(-c3ccco3)cc(C(F)(F)F)n2)sc(C(=O)OC)c1C	0	0	0	-5.2	0	0
COC(=O)/C(=C/c1c[nH]c2ccccc12)[N+](=O)[O-]	0	0	0	0	0	0
Cc1[nH]c2ccccc2c1/C=N/Nc1ccc([N+](=O)[O-])cc1S(=O)(=O)Nc1ccc(Cl)cc1	0	41	0	0	0	0
CC(Sc1nnc(Cc2cccs2)n1C1CCCCC1)C(=O)N1CCc2ccccc21 (centres undefined)	0	0	0	-6.5	0	0
Cc1ccc([N+](=O)[O-])cc1NC(=O)CN(C(=O)c1ccc(Cl)cc1)C1CCCCC1	0	0	0	-9.4	0	0
Cc1c(C(=O)NCCc2ccc3c(c2)OCCO3)oc2ccccc12	0	0	0	-7	0	0
Cc1cc(-c2ccccc2)nc2[n+]1CCN2C	0	0	0	0	0	0
Cc1ccc(Nc2nc(CSc3nnnn3-c3ccccc3)cs2)cc1	0	0	0	-4	0	0
Oc1ccc(Nc2nc3ccccc3nc2Nc2ccc(O)cc2)cc1	0	0	0	0	0	0
c1ccc(Cn2c(CNc3nc4ccccc4n3CCN3CCCCC3)nc3ccccc32)cc1	0	0	0	-3.8	0	0
CCOC(=O)c1cnc2c(c(C)nn2C)c1Oc1ccc(Cl)cc1	0	0	0	-6.7	0	0
C[C@H](NC(=O)CCC1CCC(=O)N1)c1ccccc1 (some centres undefined)	-	-	-	0	-	-
O=C(NC1CCCC1)C(c1ccccc1)N(Cc1ccco1)C(=O)Cc1cccs1 (centres undefined)	0	0	0	-6.2	0	0
Cc1ccc(CN(CC(=O)N/N=C/c2ccccc2[N+](=O)[O-])S(=O)(=O)c2ccc(C)cc2)cc1	0	0	0	-4	0	0
CCOC(=O)C1=C(c2ccccc2)N2CCS(=O)(=O)N=C2S1	0	0	0	0	0	16
CCOC(=O)c1ccc(N2C(=O)C3C(C2=O)C(C(=O)c2ccc(Cl)cc2)N2CCCC32)cc1 (centres undefined)	0	66	0	-	0	0
CCc1c(C)nc(SCC(N)=O)c(C#N)c1C	0	0	0	0	0	0
Cc1csc(SCC(=O)Nc2ccc(Cl)cn2)n1	-	-	-	-5.1	-	-
COc1ccc(S(=O)(=O)c2c(N)n(Cc3ccco3)c3nc4ccccc4nc23)cc1	0	53	0	0	0	0
SMILES	PLK1 inh	Rev-RRE block	Plk1 PBD FP	Cav3 T inh	FAK blocker	EphB4 antag
CC(C)c1ccc(NC(=O)C2CC(=O)N=C(N)S2)cc1 (centres undefined)	0	0	0	0	0	0
Cn1c(SCC(=O)Nc2ccc(NC(=O)c3cccs3)cc2)nnc1-c1ccncc1	0	0	0	0	0	0
Nc1[nH]n2c(=O)c3c(nc2c1N=Nc1ccc(Cl)cc1)CCCC3	0	0	0	-8.68	0	0
Cc1ccc(S(=O)(=O)Nc2ccc(Br)cc2/C=N/n2cnnc2)cc1	0	0	0	0	0	0
CCOc1ccc(S(=O)(=O)Nc2ccc(F)cc2)c(C)c1C	0	0	0	-4.7	0	0
CC(=O)Nc1ccc(S(=O)(=O)N2CCc3c(Cl)cccc3C2)cc1	0	0	0	-4.34	0	0
COC(=O)c1sccc1NC(=O)CSc1ccccc1NS(=O)(=O)c1ccc(F)cc1	0	0	0	-5.6	0	0
Cc1ccc(CC(=O)N2CCN(c3cccc(C(F)(F)F)c3)CC2)cc1	0	0	0	-5.4	0	0
NS(=O)(=O)c1ccc(NCc2cc(Cl)ccc2OCc2ccccc2F)cc1	0	0	0	0	0	0
COc1cc(CN(C(=O)c2ccco2)c2ccc(C)cc2)ccc1O	0	0	0	0	0	0
O=C1CC(=C2c3ccccc3-c3ccccc32)C(=O)N1CCCCN1CCN(c2ccccc2)CC1	0	0	0	0	0	0
Cc1ccc(CN(C(=O)C(F)(F)F)C(C(=O)NC2CCCCC2)c2ccco2)cc1 (centres undefined)	0	0	0	-5.4	0	0
COC(=O)c1sccc1NC(=O)CSc1ccccc1NS(=O)(=O)c1ccc(Br)cc1	0	0	0	0	0	0
Cc1nn(C)c(Oc2ccc(Cl)cc2)c1C(=O)Nc1ccc(F)cc1F	0	0	0	0	0	0
CC(C)C[C@@H]1NC(=O)[C@H](C(C)C)NC(=O)c2cc([N+](=O)[O-])cc(I)c2OCC[C@@H](C(N)=O)NC1=O	-	-	-	0	-	-
COC(=O)c1c(=O)n(O)c2ccc(OC)cc2[n+]1[O-]	0	41.4	0	0	0	0
COc1ccc(-n2c(Cc3cccn3C)nnc2SCC(=O)Nc2ccc(F)cc2)cc1	-	-	-	-8.6	-	-
Cc1ccc(C(C(=O)NC2CCCCC2)N(Cc2ccco2)C(=O)Cn2cnc3ccccc32)cc1 (centres undefined)	0	0	0	-5.1	0	0
CCN(CC)CCCN1C=C2C(=O)C(C)(OC(=O)C3CCCC3)C(=O)C=C2C=C1c1ccsc1 (centres undefined)	-	-	-	0	-	-
NC(=O)[C@@H]1CCNc2c(I)cc([N+](=O)[O-])cc2C(=O)N[C@@H](CCC(=O)O)C(=O)N[C@@H](CO)C(=O)N1	-	-	-	0	-	-
N#Cc1ccc(NC(=O)Nc2ccc(Cl)cc2)cc1	-	-	-	0	-	-
COc1c(C)cc(Br)cc1C(=O)Nc1cccc(NC(=O)c2ccco2)c1	0	0	0	0	0	0
CCC(C)(C(=O)NC1CCCCC1)N(Cc1ccco1)C(=O)c1ccccn1 (centres undefined)	0	0	0	0	0	0
O=C(CN(C(=O)c1ccccc1Cl)C1CCCCC1)Nc1ccc(Cl)c([N+](=O)[O-])c1	0	0	0	-9.9	0	0
CCOc1ccc(-n2c(SCC(=O)Nc3ccccc3C)n[nH]c2=O)cc1	0	0	0	0	0	0
CCOC(=O)CN1C(=O)Nc2ccc(Br)cc2C1c1ccccc1 (centres undefined)	0	0	0	0	0	0
Cc1ccccc1C(=O)NC1CCN(C(=O)N(c2ccccc2)c2ccccc2)CC1	0	0	0	0	0	0
CCOC(=O)N1CCN(c2c(NCCCN3CCCCCC3)c(=O)c2=O)CC1	0	0	0	0	0	0
O=c1[nH]c2cc3c(cc2cc1C(c1nnnn1Cc1ccccc1)N1CCCCCC1)OCCO3 (centres undefined)	0	41	0	0	0	0
